Tests used:
[1] = molecular target: T1, Histamine H3 receptor (Homo sapiens, UniProt Q9Y5N1); experiment: Inhibitory activity determined by the inhibition of cAMP- stimulated beta-galactosidase transcription in SK-N-MC cells expressing the human Histamine H3 receptor; type: cell-based
[2] = molecular target: T2, Histamine H4 receptor (Homo sapiens, UniProt Q9H3N8); experiment: Intrinsic activity for Histamine H4 receptor
Procedure, shortened: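 SK-N-MC cells stably carrying human H4 receptor and a CRE-driven β-galactosidase reporter gene, grown overnight, then exposed 6 h at 37 °C to 1 μM forskolin plus ligand. Medium removed; cells held overnight at 4 °C in pH 8 phosphate buffer containing Triton and 4 mM ONPG; absorbance read at 405 nm. Mean ± SEM, at least three independent experiments.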

[3] = molecular target: T2, Histamine H4 receptor; experiment: Inhibitory activity determined by the inhibition of cAMP- stimulated beta-galactosidase transcription in SK-N-MC cells expressing the human Histamine H4 receptor; type: cell-based
Procedure, shortened: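 SK-N-MC cells stably carrying human H4 receptor and a CRE-driven β-galactosidase reporter gene, grown overnight, then exposed 6 h at 37 °C to 1 μM forskolin plus ligand. Mean ± SEM, at least three independent experiments.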

[4] = molecular target: T1, Histamine H3 receptor; experiment: Inhibitory activity measured by [3H]- N alpha- methyl-histamine binding to membranes of SK-N-MC cells expressing the human Histamine H3 receptor; type: cell membranes
[5] = molecular target: T2, Histamine H4 receptor; experiment: Inhibitory activity measured by [3H]histamine binding to membranes of SK-N-MC cells expressing the human Histamine H4 receptor

T2 sequence (Q9H3N8 whole entry): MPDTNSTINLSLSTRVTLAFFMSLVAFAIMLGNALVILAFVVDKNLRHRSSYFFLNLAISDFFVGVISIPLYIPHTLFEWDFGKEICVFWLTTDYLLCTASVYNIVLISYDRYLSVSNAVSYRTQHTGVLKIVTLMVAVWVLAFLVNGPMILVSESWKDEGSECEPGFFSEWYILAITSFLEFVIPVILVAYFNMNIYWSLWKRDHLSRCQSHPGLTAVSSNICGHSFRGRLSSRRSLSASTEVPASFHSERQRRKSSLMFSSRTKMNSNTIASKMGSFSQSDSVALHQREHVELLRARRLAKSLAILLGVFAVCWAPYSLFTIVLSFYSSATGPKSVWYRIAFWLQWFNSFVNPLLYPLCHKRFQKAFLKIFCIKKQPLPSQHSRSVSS
T1 sequence (Q9Y5N1 whole entry): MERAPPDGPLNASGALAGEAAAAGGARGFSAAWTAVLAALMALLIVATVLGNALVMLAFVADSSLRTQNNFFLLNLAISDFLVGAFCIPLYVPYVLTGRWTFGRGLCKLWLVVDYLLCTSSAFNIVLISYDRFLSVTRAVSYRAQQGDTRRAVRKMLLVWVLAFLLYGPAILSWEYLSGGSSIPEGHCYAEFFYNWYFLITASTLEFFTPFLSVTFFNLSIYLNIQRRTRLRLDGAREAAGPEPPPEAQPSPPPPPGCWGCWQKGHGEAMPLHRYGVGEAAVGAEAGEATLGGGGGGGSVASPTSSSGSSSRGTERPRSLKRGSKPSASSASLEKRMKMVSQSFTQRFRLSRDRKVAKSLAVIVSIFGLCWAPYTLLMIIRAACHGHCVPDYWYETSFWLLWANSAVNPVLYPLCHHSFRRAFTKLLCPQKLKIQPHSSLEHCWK

Row | Structure (SMILES) | EC50 [1] | Intrinsic activity [2] | EC50 [3] | Ki [4] | Ki [5]
1 | NCCCCc1c[nH]cn1 [IMBUTAMINE] | 7.41 nM | 0.96 | 89.1 nM | 4.07 nM | 
2 | NCC1CC1c1c[nH]cn1 (centres undefined) | 19.5 nM | 0.56 | 1100 nM | 35.5 nM | 112 nM
3 | c1nc(CC2CCCCN2)c[nH]1 (centres undefined) | 794 nM |  | > 10000 nM |  | 8910 nM
4 | O=C(c1c[nH]cn1)C1CCNCC1 | 2750 nM |  | > 10000 nM |  | 479000 nM
5 | NCCCc1c[nH]cn1 [HOMOHISTAMINE] | 42.7 nM | 0.82 | 214 nM | 49 nM | 
6 | C=C(c1c[nH]cn1)C1CCNCC1 | 2.34 nM |  | > 10000 nM | 3.98 nM | 2820 nM
7 | c1nc(C[C@@H]2CCNC2)c[nH]1 | 0.389 nM | 0.8 | 1020 nM | 1.41 nM | 141 nM
8 | C1=C(c2c[nH]cn2)CCNC1 | 1510 nM |  | > 10000 nM | 4270 nM | 263000 nM
9 | c1nc(CC2CCNC2)c[nH]1 (centres undefined) | 1.32 nM | 0.83 | 741 nM | 3.63 nM | 51.3 nM
10 | c1nc(CCCC2CCCCN2)c[nH]1 (centres undefined) | 324 nM |  | > 10000 nM | 93.3 nM | 575 nM
11 | c1nc(CCC2CCCNC2)c[nH]1 (centres undefined) | 513 nM | 0.48 | 2040 nM | 182 nM | 324 nM
12 | c1nc(CC2CCCNC2)c[nH]1 (centres undefined) | 49 nM | 0.64 | 3980 nM | 67.6 nM | 617 nM
13 | c1ncc(CCCC2CCNCC2)[nH]1 | 8.32 nM |  | > 10000 nM | 4.47 nM | 617 nM
14 | c1nc(C[C@H]2CCNC2)c[nH]1 | 2.09 nM | 0.85 | 417 nM | 5.25 nM | 37.2 nM
15 | C[C@@H](N)Cc1c[nH]cn1 |  | 1.04 | 1120 nM |  | 
16 | NCCCCCc1c[nH]cn1 [IMPENTAMINE] | 2.34 nM |  | > 10000 nM |  | 372 nM
17 | c1nc(CCCC2CCCNC2)c[nH]1 (centres undefined) |  |  | > 10000 nM |  | 389 nM
18 | N[C@@H]1C[C@H]1c1cnc[nH]1 [VUF-5296] | 57.5 nM |  | > 10000 nM | 67.6 nM | 3800 nM
19 | NCCCCCCc1cnc[nH]1 | 33.1 nM |  | > 10000 nM | 10 nM | 759 nM
20 | c1nc(C2CCNCC2)c[nH]1 | 1820 nM |  | > 10000 nM | 871 nM | 2190 nM
21 | c1nc(CCC2CCCCN2)c[nH]1 (centres undefined) | > 10000 nM |  | > 10000 nM |  | 4470 nM
22 | C(=C1CCNCC1)c1c[nH]cn1 | 3.16 nM |  | > 10000 nM | 5.89 nM | 1740 nM
23 | c1nc(CC2CCNCC2)c[nH]1 [IMMEPIP] | 0.132 nM | 0.73 | 56.2 nM | 0.479 nM | 
24 | N[C@H]1C[C@@H]1c1c[nH]cn1 [VUF-5297] | 5.89 nM | 0.61 | 7080 nM | 9.33 nM | 1100 nM
25 | c1nc(CCC2CCNCC2)c[nH]1 | 13.2 nM |  | > 10000 nM | 20 nM | 372 nM
